Experimental data published in ChEMBL document CHEMBL4513216, “Probing the Open Global Health Chemical Diversity Library for Multistage-Active Starting Points for Next-Generation Antimalarials” (ACS Infect Dis, 2020).

Test: Toxicity liver stage against HepG2, at 10uM
Format: cell-based
Set-up: test concentration 10 uM, cell line HepG2-A16-CD81EGFP
Conditions: human, HepG2-A16-CD81EGFP cells; read-out: INHIBITION
In short: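 Uninfected HepG2-A16-CD81EGFP cells, 3 × 10^3 per well, 1536-well, plated on prespotted compound at 10 μM final, parasite-free screening media added to match infected plates; puromycin 10 μM positive, DMSO 0.5% negative; run in parallel with 48 h PbLuc assay at 37 °C, 5% CO2; viability by CellTiter-Glo luminescence, normalized to controls.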

Structure (SMILES) | cytotoxicity at 10 µM [%]
O=C1CO[C@H]2CN(S(=O)(=O)c3ccccc3)C[C@H]2N1CC1CCCCC1 | 3.36
N#Cc1ccc(C(=O)N2CCOC[C@H](Oc3cnccn3)C2)cc1 | 5.88
Nc1ncncc1-c1noc([C@@H]2CCCN2CC2CC2)n1 | -1.18
CCc1nnc(SCc2cc(=O)n3c4c(sc3n2)CCCC4)[nH]1 | -3.91
CCOC(=O)[C@@H]1[C@@H](O)C(=O)N(C)C12CCN(C(=O)c1ccco1)CC2 | -2.36
COCCOC(=O)N1CC2=CC(C)(C)COc3ccc(OC)c(c32)C1 | 1.22
CCCNC(=O)Cn1cc(OC)c(=O)cc1CSc1nc(C)cc(C)n1 | 4.46
O=C(CN1CCC(c2nnc(C(F)(F)F)o2)CC1)NCc1ccccc1 | 2.51
O=C1CCC2(CCCN(C(=O)c3cnccn3)CC2)N1 (stereo unspecified) | -2.66
O=C1CO[C@@H]2CN(C(=O)CCc3ccccc3)C[C@H]2N1 | 6.06
COCCC(=O)N1CCCC2(CCN(c3ccccc3)C2=O)C1 (stereo unspecified) | -1.66
CN1C(=O)C2(CCN(S(=O)(=O)C3CC3)CC2)c2ccccc21 | -5.27
CCOCC1CN(C(=O)N(C)C)Cc2nnn(CC3CC3)c21 (stereo unspecified) | -6.26
COc1cccc(CC(=O)N2CC[C@H]3[C@@H]2CCC(=O)N3C)c1 | -4.57
O=C(Nc1ccccc1)N1C[C@@H]2OCCN(C(=O)c3ccco3)[C@@H]2C1 | -150
Cc1cnc(C(=O)N2CCc3ncnc(-c4cnn(C)c4)c3CC2)cn1 | 0.588
CC(C)c1ccc(S(=O)(=O)N2CCCC3(CCCN3S(C)(=O)=O)C2)cc1 (stereo unspecified) | -0.96
O=C(C1CC1)N1CCC2(COCc3cnc(NCc4ccco4)nc32)C1 (stereo unspecified) | -1.08
O=c1cccnn1CC1CN(c2ncc(F)cn2)Cc2nccn2C1 (stereo unspecified) | 4.65
COc1ccc(CN2C[C@@H]3CCCO[C@@H]3[C@H](NC(=O)CC3CC3)C2)cc1 | 25.3
O=C(c1ccsc1)N1C[C@H]2CN(Cc3cccc(F)c3)C(=O)[C@H]2C1 | 0.98
COCC1COCCC12CCN(C(=O)Cc1cccc(OC)c1)CC2 (stereo unspecified) | -2.56
O=c1cc(Cn2ccnc2)nc2n1CCCN(Cc1ccc(F)cc1)C2 | 7.17

Structure (SMILES) | cytotoxicity at 10 µM [%]
CSc1nc2ncc3c(=O)n(C)ccc3n2n1 | -11.6
Cc1nnc([C@H]2CC[C@@H]3[C@@H](CCN3Cc3c(C)noc3C)O2)o1 | -2.26
Cc1nn(C(C)C)c2cn(CC(=O)NC3CCSCC3)nc12 | -2.72
CCn1ncc2c(C(F)(F)F)cc(-c3ccn(C)n3)nc21 | 4.75
CCc1ccccc1Nc1noc2c1CN(C(=O)c1ccn(C)n1)CC2 | 0.295
CN(C)S(=O)(=O)c1ccc(CNC(=O)C2CC(=O)N(C(C)(C)C)C2)cc1 (stereo unspecified) | 2.13
COCC(=O)N(C)Cc1nc(N(C)C)ncc1-c1ccncc1 | 2.42
O=C(CCOc1ccccc1F)NC1CCCN(c2ccccn2)C1 (stereo unspecified) | -5.67
Cc1cc(C(=O)NCc2ccc(F)cc2)nc(C2CCCN2C)n1 (stereo unspecified) | -28.7
CCCc1ncc(CNC2(c3ccc(Cl)cc3)CCC2)cn1 | -9.48
Cc1n[nH]c(C)c1-c1nccnc1CC1CCN(S(C)(=O)=O)C1 (stereo unspecified) | -10.4
CC(=O)N(C)Cc1cccc(NC(=O)c2cnn(C)c2C)c1 | 3.5
CS(=O)(=O)NCCN1CCSCC1c1ccc(Cl)cc1 (stereo unspecified) | -3.7
CC(C)(NS(C)(=O)=O)C(=O)NCc1cccc(Br)c1 | -2.42
CCC(C)(C)C(=O)Nc1ccc2ccn(CC(=O)NC)c2c1 | 4.19
Cc1nc(C)n(CC2CCCN2c2ncnc3sccc23)n1 (stereo unspecified) | -1.09
CCN(Cc1ccco1)C(=O)NCC(C)N1CCc2sccc2C1 (stereo unspecified) | 9.08
CC(C)N1CCCC(CNC(=O)CN(C)S(=O)(=O)c2ccccc2)C1 (stereo unspecified) | -3.88
Cn1ccnc1CCNS(=O)(=O)c1cccc(Br)c1 | 4.95
CC(C)CC(NC(=O)c1cnn(C)c1)C(=O)Nc1cc[nH]n1 (stereo unspecified) | -3.38
CCN(CC)CCn1cc(NC2CCSCC2)cn1 | 2.5
COc1ccc(CNC(=O)NC2CCN(c3ccccc3)C2=O)cc1 (stereo unspecified) | -2.98
CCn1nc2c(cc1=O)CN(Cc1nc(C)c3ccccc3n1)CC2 | -9.35

Structure (SMILES) | cytotoxicity at 10 µM [%]
N#Cc1cccc(OCCN2CCCC2C(=O)NC2CC2)c1 (stereo unspecified) | -3.78
CCc1nc(CN(C)C(=O)NCc2cccc(NC(C)=O)c2)cs1 | -3.71
Cn1cnc2c1CCN(CC(=O)N(Cc1ccccc1F)C1CC1)C2 | 4.91
CCCc1nc(CNc2cccc(C(=O)N3CCCC(O)C3)c2)no1 (stereo unspecified) | -5.35
O=C(NCCn1ccnc1)c1csc(Br)c1 | 13
CCC(=O)NCC(=O)NCC1(c2c(F)cccc2F)CCCC1 | -0.147
Cc1cc(CNC(=O)Cc2cccs2)ccc1S(C)(=O)=O | -2.74
Cc1cccc(OCCNC(=O)C(C)S(=O)(=O)C2CCCC2)c1 (stereo unspecified) | 6.72
Cc1cc(OC(F)F)c(C(=O)N2CCN(C3CC3)CC2)s1 | 9.05
CN(CCNS(C)(=O)=O)CC(c1cccs1)N1CCOCC1 (stereo unspecified) | -3.43
Cn1ccc(C(=O)NCCOc2ccc3c(c2)OCO3)cc1=O | 5.97
COc1cc(F)c(S(=O)(=O)Nc2cnc(O)cc2C)cc1OC | 5.66
COCCNC(=O)Cn1cc(NC(=O)c2cccc(Cl)c2Cl)cn1 | -7.04
CCc1cnc(NC(=O)NC2CCN(C)CC2)s1 | -5.66
Cn1ncnc1NS(=O)(=O)c1ccc(F)cc1 | 7.66
CC(C)N1Cc2cccc(NCC(=O)N(C)C)c2C1 | 6.05
CC(C)CCC(C)NC(=O)Nc1ccccn1 (stereo unspecified) | 5.28
Cc1cccc(CNC(CN2CCN(C)CC2)c2ccccc2)c1 (stereo unspecified) | -3.61
N#Cc1ncn(CCC(=O)Nc2c(Cl)cccc2Cl)n1 | -11.4
CCNC(=O)c1ccoc1CN1c2ccccc2CC1C (stereo unspecified) | -10.2
CN(C)C(=O)COCC1CN(Cc2ccoc2)Cc2nnn(C)c21 (stereo unspecified) | 1.81
Fc1ccc(-c2cc(NCCC3CCOC3)n3nccc3n2)cc1 (stereo unspecified) | 2.8
CCn1c(Cn2cncn2)nnc1C1CCN(C2CCNCC2)CC1 | -0.0807

Structure (SMILES) | cytotoxicity at 10 µM [%]
O=C(N[C@@H]1CCNC[C@H]1O)c1cc(F)cc(Cl)c1 | -3.12
CCc1cnc(N)nc1N1CCCC2(CCOCC2)C1 | -135
Cc1nc2c(c(=O)n1C)CN(C(=O)C1CCCN(C(=O)N(C)C)C1)C2 (stereo unspecified) | -5.18
CC(C)c1nccc(CN2CCCC(O)(CN(C)C)CC2)n1 (stereo unspecified) | -2.01
Cn1c(-c2ccccc2Cl)nc2cc(C(=O)NCC3(C)COC3)cnc21 | 1.59
CN(Cc1noc2c1CCCC2)C(=O)Nc1cncc(F)c1 | 2.26
C=C(C)COc1cccc(C(=O)N(C)Cc2cc(CC)no2)c1 | -3.42
COc1ccc2[nH]c(=O)c(CN(C)C(C)c3ccccn3)cc2c1 (stereo unspecified) | 2.76
c1nc(CCNc2nc(C3CC3)nc3c2CCNCC3)c[nH]1 | -130
CCn1ncnc1C(C)NC(=O)C1CCN(Cc2ccco2)CC1 (stereo unspecified) | -133
CC(C)(O)CCc1ccc(C(=O)NCCC2CCOC2)cc1 (stereo unspecified) | 0.824
CCc1nc(N2CCN(c3ncccn3)CC2)c2cnn(C)c2n1 | -1.04
COCCNc1nc2c(c(NCc3ccncc3)n1)CCNCC2 | -2.18
CCn1c(CN(C)C)nnc1C1CCN(Cc2cccc(OC)c2)CC1 | -13.6
Cc1ccc([C@@H]2CN(C(=O)c3csc(C)n3)C[C@H]2NC(=O)C2CC2)cc1 | -5.99
CCC(=O)N1CCC(c2nnc(Cn3cncn3)n2C2CC2)CC1 | -15.4
CCCNC(=O)NC(=O)CN1C=Nc2ccccc2S1(=O)=O | -3.12
O=C(CCn1cncn1)NC1CCc2nccn2C1 (stereo unspecified) | -4.39
Cc1nc(CN2CCCC(N(C)CC3(O)CCCCC3)C2)no1 (stereo unspecified) | -10.3
COc1cc(CNCCc2cnn(C)c2)cc2c1OCO2 | -9.3
CN(C(=O)NCc1ccncc1)C1CCCN(c2ccccc2)C1=O (stereo unspecified) | -8.86
Cc1ccc(NC2CCN(C(=O)Cc3c(C)nn(C)c3C)CC2)nn1 | -11.9
CC(C)(C)c1cc(NC(=O)CN2CCn3c(nnc3C3CC3)C2)on1 | -4.1

Structure (SMILES) | cytotoxicity at 10 µM [%]
OC(COCc1ccc(Cl)cc1)CN1CC(n2cccn2)C1 (stereo unspecified) | -6.25
CCc1nnc2n1CCN(Cc1ncc(-c3ccc(F)cc3)o1)C2 | -9.42
Cc1ccc(C)c(C(C)NC(=O)N2CCC(n3cncn3)CC2)c1 (stereo unspecified) | -8.78
Cc1cc(C(=O)N2CCN(Cc3ccsc3)CC2)n(C)n1 | 1.98
COc1ccc(C(=O)NCCNC(=O)c2scnc2Cl)cc1 | -16.8
Cc1ccc(S(=O)(=O)N2CCc3ccc(F)cc32)cc1C(=O)O | -19.4
COCc1nc(C(=O)N2CCCC2c2cc(C)no2)cs1 (stereo unspecified) | -12.9
Cc1cc(C(=O)NC2CCc3nc(C)cn3C2)[nH]n1 (stereo unspecified) | -5.15
COCCOCc1cccc(NC(=O)N2CCCC2c2ccncc2)c1 (stereo unspecified) | 6.79
COc1cc(CN)c(OC)c2c1OCO2 | -1.29
CC(C)n1cnc2c(N3CCCC3)nc(C3CCNCC3)cc21 | -3.03
Cn1cc(CN2CCCC3(CCCN3S(C)(=O)=O)C2)cn1 (stereo unspecified) | 2.08
COc1cc(CNC(C)Cn2cccn2)cc(Cl)c1OC (stereo unspecified) | -1.14
O=C(N[C@H]1CN[C@H]2CCCO[C@H]21)c1cccnc1 | -9.99
CN1CCN(C(=O)Cc2cccc(F)c2)Cc2cccnc21 | -6.17
CN(C)CCN1C(=O)CCCC12CCCN(Cc1cccs1)C2 (stereo unspecified) | 0.199
Cc1cccc(CN2CCC3(CCCN(C(=O)c4ccoc4)C3)C2=O)n1 (stereo unspecified) | 3.19
CN(C)CCn1c2c(ccc1=O)CCN(Cc1cnn(C)c1)CC2 | -2.65
CN(C)C(=O)CN1CCOCC2(CCN(c3ncc(F)cn3)CC2)C1 | 0.419
